A selection: hits, their analogues and other compounds. The true share with any hit is near 3.7%.
Kir21 inh: inhibitors of mouse Kir2.1 inward-rectifier potassium channel. AID 1672. P35561. hit rate 0.85% among 310,000. B-score at 10 µM. HEK293-Kir2.1, FluxOR thallium flux fluorescence; hits give low values;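 active means fluorescence ratio B-score at or below minus 3 SD of library scores, with starting-brightness B-score within 2 SD, cut at about -4.2 in these data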;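 further: channel flux triggered by added potassium and thallium sulfate stimulus; B-score of peak minus minimum fluorescence over baseline after thallium stimulus; more negative B-score means stronger Kir2.1 block with less thallium influx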
Target sequence (P35561 whole entry, looked up): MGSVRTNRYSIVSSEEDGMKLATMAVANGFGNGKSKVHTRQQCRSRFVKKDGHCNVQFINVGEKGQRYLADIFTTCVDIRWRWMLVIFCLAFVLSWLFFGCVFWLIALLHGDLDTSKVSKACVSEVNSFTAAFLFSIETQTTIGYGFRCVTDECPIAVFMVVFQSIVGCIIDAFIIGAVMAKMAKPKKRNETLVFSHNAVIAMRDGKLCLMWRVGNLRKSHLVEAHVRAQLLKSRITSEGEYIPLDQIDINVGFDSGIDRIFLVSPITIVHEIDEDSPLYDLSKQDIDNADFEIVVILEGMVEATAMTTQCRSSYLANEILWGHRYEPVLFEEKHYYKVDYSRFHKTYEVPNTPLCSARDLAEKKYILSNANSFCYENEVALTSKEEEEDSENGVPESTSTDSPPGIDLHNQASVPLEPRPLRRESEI
KCNK9 block: blocks the human KCNK9 two-pore domain potassium channel | B-score at 10 µM | HEK293 KCNK9, FluxOR thallium flux fluorescence; hits give low values | Q9NPC2 | hit rate 1.2% among 310,000;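 active means ratio B-score over 3 SD below the library mean, with starting fluorescence within 5 SD of its mean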;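 further: negative B-score means less thallium flux so channel inhibition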
hERG rescue: hERG (human) protection from proarrhythmic block; Q12809; CHO-hERG, FluxOR thallium flux, dofetilide IC70 present; activation (rescue from dofetilide block), less the hit threshold, % at 10 µM; hit rate 0.51% among 310,000;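 active means activation above the mean of controls blocked by dofetilide plus 5 SD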;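 further: thallium influx through hERG after potassium depolarization seen as dye fluorescence rise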
KCNK3 inh: human KCNK3 channel inhibition, primary screen; O14649; B-score at 10 µM; CHO-KCNK3 thallium flux, FluxOR fluorescence; hits give low values; AID 602410; hit rate 0.84% among 340,000;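 active means B-score under library mean minus 4 SD, starting fluorescence ratio at most library mean plus 5 SD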;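 further: more negative B-score means stronger inhibition of thallium flux through KCNK3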
KCNQ1 pot: potentiators or activators of human KCNQ1 potassium channel | hit rate 0.35% among 310,000 | B-score at 10 µM | P51787 | CHO-K1 KCNQ1, thallium flux FluxOR fluorescence; hits give high values;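 active means fluorescence ratio B-score, a plate-corrected score, at least three library SD, with initial intensity B-score within 5 SD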
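Assay system: CHO-K1 cells stably expressing KCNQ1. Medium: assay buffer for compound exposure, DMSO matched across wells. Timing: 37 °C overnight plating, 90-min dark dye load, 20-min compound pretreatment. Signal: kinetic FluxOR fluorescence, 10 s baseline plus 110 s post-stimulus.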
KCNQ1 inh: blocks the human KCNQ1 potassium channel | P51787 | CHO-K1 KCNQ1, FluxOR thallium flux fluorescence; hits give high values | B-score at 10 µM | hit rate 1.3% among 310,000;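 active means compounds whose thallium flux B-score, printed positive for inhibition, exceeds three library SD while starting fluorescence stays within three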;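 further: channel opened by potassium depolarization with thallium stimulus after 20 min compound exposure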
KCNK9 block conf: confirmation of human KCNK9 potassium channel inhibitors | HEK293 KCNK9 cells, FluxOR thallium flux fluorescence | inhibition, % at 10 µM | hit rate 43% among 4,900 | shares compounds with KCNK9 block;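 active means thallium signal inhibited by more than 5 SD of the compound-free buffer control wells, on both duplicate plates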;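 further: 0% = assay buffer control wells without compound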
Kir2-1 spec: selectivity of KCNK9 modulators against mouse Kir2.1 | inhibition, % at 10 µM | hit rate 4% among 4,900 | shares compounds with KCNK9 block | Kir2.1 cells, FluxOR thallium flux fluorescence;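 active means thallium signal drop more than 5 SD beyond the mean of the no-compound control wells, seen in both duplicate plates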;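 further: signal is fluorescence rise after thallium addition divided by baseline fluorescence; plate controls were assay buffer only for no effect and full block by chlorpromazine control for full effect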
KCNK9 uninduced: second check of KCNK9 modulator effects in non-induced HEK293 cells | hit rate 40% among 4,900 | FluxOR thallium flux | inhibition, % at 10 µM | shares compounds with KCNK9 block;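 active means thallium signal drop beyond 5 SD of the untreated control mean, on both duplicate plates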;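 further: plate controls were buffer only IC0 wells for no effect and SID17386958 at its maximal inhibitory level for full effect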
KCNK3 inh conf: human KCNK3 channel inhibition, confirmation assay. shares compounds with KCNK3 inh. ratio percent of control, % at 10 µM. hit rate 99% among 2,400. AID 651638. CHO-KCNK3 thallium flux, FluxOR fluorescence; 0% buffer, 100% carvedilol maximal block;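 active means ratio percent of control, averaged over triplicates, above buffer control mean plus 5 SD, cut at about 64% in these data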;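 further: ratio is the fluorescence rise from min to max over baseline after thallium stimulus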
KCNK3 uninduced: KCNK3 inhibitor counter-screen hit in non-induced cells; shares compounds with KCNK3 inh; hit rate 40% among 2,400; thallium flux ratio (lower = more inhibition) at 10 µM; non-induced KCNK3 parental cells, FluxOR thallium flux; hits give low values;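 active means thallium flux ratio, averaged over three wells, more than 5 SD below the buffer control mean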;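 further: host cells are CHO cells without KCNK3 induction; ratio is peak minus trough fluorescence over baseline then normalized to buffer controls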
* hit, by the source's call; i = inactive; . = no result given.

SMILES	Kir21 inh	KCNK9 block	hERG rescue	KCNK3 inh	KCNQ1 pot	KCNQ1 inh	KCNK9 block conf	Kir2-1 spec	KCNK9 uninduced	KCNK3 inh conf	KCNK3 uninduced
COc1ccc(C(=O)NC(=S)Nc2ccc(N3CCOCC3)cc2)cc1Cl	-1.1	i	-1	i	i	i	.	.	.	.	.
O=S(Cc1cc(Oc2ccccc2)nc(-c2ccccc2)n1)c1ccccc1 (stereo not drawn)	1.6	-18*	-11	-10*	i	i	70%*	i	37%*	115*	i
CCCCCCCCn1c2c(c(=N)c3ccccc31)CCC2	-15*	-16*	-27	i	i	11*	51%*	83%*	i	140*	0.14*
COc1cccc(CN2CCN(Cc3cc(OC)c(OC)cc3[N+](=O)[O-])CC2)c1	-1.2	i	-5	i	i	i	i	i	i	.	.
CC1(C)CC(=O)CC2(C1)NCC(c1ccccc1)c1c2[nH]c2ccccc12 (stereo not drawn)	-0.73	-15*	-4	-9.3*	i	i	64%*	i	34%*	99*	i
Cn1ncc(C#N)c1/N=C/N(Cc1ccccc1)Cc1ccccc1	0.37	-15*	-11	-8.9*	i	i	36%*	i	29%*	114*	0.16*
CCC(C)(C)n1nnnc1CN(Cc1ccc(Cl)cc1)Cc1ccco1	-5.1*	-11*	-16	i	i	i	54%*	i	40%*	126*	0.16*
Cn1c(=O)c(C(=O)c2ccccc2)nc2ccccc21	-1.9	i	-11	i	i	i	.	.	.	.	.
O=C(CN1C(=O)S/C(=C\c2cccc(Cl)c2)C1=O)NCCCn1ccnc1	-1.4	i	-18	i	i	i	i	i	i	.	.
O=C(NC12CC3CC(CC(C3)C1)C2)c1ccc(-c2ccccc2Cl)o1	-2.9	i	-5	i	i	i	i	i	i	.	.
COc1ccc2c(COC(=O)c3cccc(S(=O)(=O)NCC(C)C)c3)cc(=O)oc2c1	1.3	-9.3*	-22	-11*	i	i	i	i	i	138*	0.14*
O=C(Nc1cccc(-c2cn3cccnc3n2)c1)c1ccc(Br)o1	-0.08	-8.7*	-13	-9.6*	i	i	40%*	i	i	95*	i
Cn1cccc1/C=C1\CCC/C(=C\c2cccn2C)C1=O	-8.6	-9.6*	-36	-12*	i	14*	78%*	60%*	i	0	i
CC(C)Oc1ccccc1C1Nc2ccccc2C(=O)N1c1ccc2c(c1)OCCO2 (stereo not drawn)	-0.87	-13*	-3	-10*	i	i	67%*	i	28%*	100*	0.16*
CCc1cc2c(N3CCN(c4ccccc4)CC3)ncnc2s1	1	i	-16	-13*	i	i	i	i	23%*	135*	0.15*
COc1cccc(C(=O)NCC(c2ccco2)N2CCc3ccccc3C2)c1 (stereo not drawn)	0.14	-10*	-6	i	i	i	38%*	i	i	.	.
CCC(=O)c1ccccc1OCCN1CCN(Cc2ccccc2)CC1	-3.6	i	-8	i	i	i	i	i	i	.	.
CCCNC(=O)c1ccc(N2CCC3(CC2)CC(c2cccc(Br)c2)=NO3)c(NC(=O)c2ccc(Cl)c([N+](=O)[O-])c2)c1	-0.93	i	-17	i	i	i	.	.	.	.	.
O=C(COc1ccc2c(c1)oc(=O)c1ccccc12)NCCN1CCOCC1	1.5	i	-6	i	i	i	.	.	.	.	.
CCOC(=O)COc1c(OC)cc(Cl)cc1C1Nc2ccccc2C(=O)N1c1ccccc1 (stereo not drawn)	-0.35	-11*	-6	-11*	i	i	56%*	i	36%*	107*	0.14*
COC(=O)C1CN(C(=O)COc2ccccc2)c2ccccc2O1 (stereo not drawn)	0.72	i	-2	i	i	i	.	.	.	.	.
CCCCc1ccc(NC(=O)CN(C)CC(=O)Nc2ccccc2Cl)cc1	-0.53	i	-11	i	i	i	i	i	i	.	.
CCCCCOC(=O)c1ccc(NC(=O)c2ccco2)cc1	0.1	-12*	-7	i	i	i	49%*	i	i	123*	0.15*
COc1ccc2[nH]c(C)c(CCN(Cc3cccs3)C(=S)Nc3ccccc3)c2c1	-0.5	-11*	-16	-13*	i	i	38%*	i	34%*	130*	0.13*
O=C(c1ccc(Cl)c(S(=O)(=O)N2CCCCCC2)c1)N1CCN(c2ccccn2)CC1	0.9	i	-13	i	i	i	i	i	i	.	.
SMILES	Kir21 inh	KCNK9 block	hERG rescue	KCNK3 inh	KCNQ1 pot	KCNQ1 inh	KCNK9 block conf	Kir2-1 spec	KCNK9 uninduced	KCNK3 inh conf	KCNK3 uninduced
Cc1cc(-c2nn(-c3ccccc3F)cc2CNCCc2cnccn2)c(C)s1	-0.02	i	-14	i	i	i	.	.	.	.	.
O=S(=O)(c1ccccc1)N1CCN(Cc2cccc(Br)c2)CC1	1.2	i	-6	i	i	i	.	.	.	.	.
COc1cc(C(=O)Nc2nnc(CC(=O)NCc3ccccc3)s2)cc(OC)c1OC	-0.16	i	-3	i	i	i	.	.	.	.	.
COc1ccccc1CNC(=O)c1csc(Cc2ccc(Cl)cc2)n1	4.6	i	-10	-13*	i	i	i	i	26%*	122*	0.14*
CCC(=O)Nc1cccc(C(=O)/C=C/c2cc(Br)ccc2OC)c1	-0.51	-10*	-10	-9.3*	i	i	38%*	i	30%*	138*	i
CCCCC(CC)C(=O)Oc1ccc(O)c(C(C)(C)C)c1 (stereo not drawn)	1.4	-16*	-11	-12*	i	i	74%*	i	31%*	79*	i

Screens (PubChem BioAssay)
